The source made the active and inactive calls. The calls are words filed in the database; no cut-off is given here.
Experiments:
[1] = molecular target: Polymerase acidic protein (Influenza A virus (A/Puerto Rico/8/1934(H1N1)), UniProt P03433); test: Inhibition of Influenza A virus RNA-dependent RNA polymerase PA N-terminal endonuclease using [6-FAM]AATCGCAGGCAGCACTC[TAM] substrate and measured over 45 mins by fluorescence based assay
[2] = molecular target: Polymerase acidic protein (Influenza A virus (A/Puerto Rico/8/1934(H1N1))) (UniProt P03433)
[3] = molecular target: Methionine aminopeptidase 2 (Homo sapiens) (UniProt P50579); test: Inhibition of recombinant human MetAP2 at 200 uM using Met-AMC as fluorogenic substrate by fluorescence assay
Sequence of Methionine aminopeptidase 2 (Homo sapiens) (P50579 2-478 limits assumed): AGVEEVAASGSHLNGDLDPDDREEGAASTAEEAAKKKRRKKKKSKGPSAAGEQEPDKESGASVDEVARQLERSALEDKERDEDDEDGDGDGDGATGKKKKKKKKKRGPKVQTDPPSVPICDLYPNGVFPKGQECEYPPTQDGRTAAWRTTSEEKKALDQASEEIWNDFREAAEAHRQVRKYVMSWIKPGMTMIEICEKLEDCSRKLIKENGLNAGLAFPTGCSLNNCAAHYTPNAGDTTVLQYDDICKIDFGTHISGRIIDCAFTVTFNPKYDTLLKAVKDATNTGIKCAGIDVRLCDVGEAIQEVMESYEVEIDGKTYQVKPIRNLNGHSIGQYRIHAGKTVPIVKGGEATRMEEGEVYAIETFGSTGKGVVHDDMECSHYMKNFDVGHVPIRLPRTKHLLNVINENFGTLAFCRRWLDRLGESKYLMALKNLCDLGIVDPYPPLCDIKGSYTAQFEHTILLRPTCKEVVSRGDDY

[4] = molecular target: Carbonic anhydrase 2 (Homo sapiens) (UniProt P00918); test: Inhibition of recombinant human CA2 expressed in Escherichia coli BL21 at 200 uM incubated for 15 mins using p-Nitrophenyl acetate substrate
[5] = molecular target: Macrophage metalloelastase (Homo sapiens) (UniProt P39900); test: Inhibition of human recombinant MMP12 at 200 uM incubated for 15 mins using OmniMMP fluorogenic substrate by fluorescence based assay
Sequence of Macrophage metalloelastase (Homo sapiens) (P39900 106-470 limits assumed): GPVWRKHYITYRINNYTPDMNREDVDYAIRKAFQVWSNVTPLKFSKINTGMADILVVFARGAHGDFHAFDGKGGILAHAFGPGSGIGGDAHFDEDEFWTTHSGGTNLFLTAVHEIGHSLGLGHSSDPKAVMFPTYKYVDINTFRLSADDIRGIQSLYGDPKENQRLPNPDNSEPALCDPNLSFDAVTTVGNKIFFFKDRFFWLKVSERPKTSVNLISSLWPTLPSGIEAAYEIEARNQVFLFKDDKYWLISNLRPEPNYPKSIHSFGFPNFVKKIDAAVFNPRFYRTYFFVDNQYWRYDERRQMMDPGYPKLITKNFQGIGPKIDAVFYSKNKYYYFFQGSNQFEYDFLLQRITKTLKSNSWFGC

[6] = molecular target: T1, Arginase-1 (Homo sapiens) (UniProt P05089); test: Inhibition of human Arg1 at 200 uM using thio-arginine substrate incubated for 30 mins by Ellman's reagent based assay
T1 sequence (whole entry): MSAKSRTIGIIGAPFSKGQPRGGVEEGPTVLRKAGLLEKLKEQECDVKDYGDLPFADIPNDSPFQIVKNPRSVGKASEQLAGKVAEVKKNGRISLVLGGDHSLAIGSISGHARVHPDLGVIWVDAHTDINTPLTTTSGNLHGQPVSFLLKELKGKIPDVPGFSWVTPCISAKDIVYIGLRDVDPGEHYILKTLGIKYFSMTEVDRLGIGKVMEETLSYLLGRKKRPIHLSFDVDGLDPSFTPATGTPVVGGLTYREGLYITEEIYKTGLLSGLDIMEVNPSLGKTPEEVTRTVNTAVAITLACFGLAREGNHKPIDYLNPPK

[7] = (§1) Selectivity index, ratio of CC50 for cytotoxicity in mouse NIH/3T3 cells assessed as reduction in cell viability incubated for 12 hrs by MTT assay to EC50 for antiviral activity against Influenza A virus (A/California/04/2009(H1N1)) ATCC VR-1737 infected in MDCK cells assessed as reduction in virus-induced cytopathic effect incubated for 48 hrs by Cell-titer-Glo luminescence assay; format: toxicity, cell-based; details: read-out: Ratio CC50/EC50
[8] = Antiviral activity against Influenza A virus (A/California/04/2009(H1N1)) ATCC VR-1737 infected in MDCK cells assessed as reduction in virus-induced cytopathic effect incubated for 48 hrs by Cell-titer-Glo luminescence assay; format: functional, cell-based; details: ATCC VR-1737, MDCK
In short: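 MDCK cells at 80% confluence were exposed to virus plus a range of inhibitor concentrations for 48 h at 37 °C, 5% CO2. CPE and cell viability were then read by CellTiter-Glo luminescence.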

[9] = Cytotoxicity in mouse NIH/3T3 cells assessed as reduction in cell viability incubated for 12 hrs by MTT assay; format: cell-based, NIH3T3
[10] = as §1, with “MDCK” for “mouse NIH/3T3”; format: toxicity, cell-based; details: dog, read-out: Ratio CC50/EC50
[11] = Cytotoxicity in MDCK cells assessed as reduction in cell viability incubated for 12 hrs by MTT assay; format: cell-based, Canis lupus familiaris; details: dog

| Structure (SMILES) | IC50 ([1]; read-out: IC50) | ΔTm [2] | IC50 ([1]; read-out: pIC50 (converted)) | also measured |
| --- | --- | --- | --- | --- |
| Cc1ccc(-c2cc(=O)c(O)c(C(=O)O)[nH]2)cc1 | 7.2 nM | 10.3 °C | – | – |
| CC(C)c1cccc(-c2cc(=O)c(O)c(C(=O)O)[nH]2)c1 | 6.3 nM | 10.1 °C | – | – |
| O=C(O)c1[nH]c(-c2ccc(Oc3ccccc3)cc2)cc(=O)c1O | 25 nM | 8.1 °C | – | – |
| Cc1cccc(-c2cc(=O)c(O)c(C(=O)O)[nH]2)c1 | 4.8 nM | 10.7 °C | – | – |
| O=C(O)c1cccc(-c2cc(=O)c(O)c(C(=O)O)[nH]2)c1 | 2.3 nM | 11.7 °C | – | – |
| O=C(O)c1[nH]c(-c2ccccc2Oc2ccccc2)cc(=O)c1O | 6 nM | 10.4 °C | – | – |
| Cc1cc(-c2noc(=O)[nH]2)ccc1-c1cc(=O)c(O)c(C(=O)O)[nH]1 | 120 nM | 16.3 °C | 0.126 nM | inhibition [3]: inactive; inhibition [4]: inactive; inhibition [5]: inactive; inhibition [6]: inactive |
| O=C(O)c1[nH]c(-c2ccc(-c3nnn[nH]3)cc2C(F)(F)F)cc(=O)c1O | 47 nM | 17.8 °C | 0.0501 nM | inhibition [3]: inactive; selectivity ratio at 12 h [7]: 35 to 75; EC50 [8]: 11500 nM; CC50 at 12 h [9]: > 800000 nM; inhibition [4]: inactive; selectivity ratio at 12 h [10]: 35 to 75; CC50 at 12 h [11]: > 800000 nM; inhibition [5]: inactive; inhibition [6]: inactive |
| Cc1cc(-c2nnn[nH]2)ccc1-c1cc(=O)c(O)c(C(=O)O)[nH]1 | 110 nM | 16.5 °C | 0.1 nM | inhibition [3]: 44%; selectivity ratio at 12 h [7]: 35 to 75; EC50 [8]: 21300 nM; CC50 at 12 h [9]: > 800000 nM; inhibition [4]: inactive; selectivity ratio at 12 h [10]: 35 to 75; CC50 at 12 h [11]: > 800000 nM; inhibition [5]: inactive; inhibition [6]: inactive |
| O=C(O)c1[nH]c(-c2ccccc2C(F)(F)F)cc(=O)c1O | < 2 nM | 13.3 °C | < 2 nM | selectivity ratio at 12 h [7]: 35 to 75; EC50 [8]: 10400 nM; CC50 at 12 h [9]: > 800000 nM; selectivity ratio at 12 h [10]: 35 to 75; CC50 at 12 h [11]: > 800000 nM |
| O=C(O)c1[nH]c(-c2ccc(-c3nnn[nH]3)cc2)cc(=O)c1O | < 2 nM | 14.1 °C | < 2 nM | selectivity ratio at 12 h [7]: > 100; EC50 [8]: 7700 nM; CC50 at 12 h [9]: > 800000 nM; selectivity ratio at 12 h [10]: > 100; CC50 at 12 h [11]: > 800000 nM |
| O=C(O)c1[nH]c(-c2ccccc2)cc(=O)c1O | 5.6 nM | 8.5 °C | – | – |
| CCc1ccccc1-c1cc(=O)c(O)c(C(=O)O)[nH]1 | < 2 nM | 13.1 °C | < 2 nM | – |
| O=C1c2c(O)c(=O)ccn2N([C@@H]2c3ccccc3SCc3c2ccc(F)c3F)[C@@H]2COCCN12 [BALOXAVIR] | – | – | – | EC50 [8]: 2200 nM; CC50 at 12 h [9]: > 800000 nM; CC50 at 12 h [11]: 20000 nM |
| CSc1ccccc1-c1cc(=O)c(O)c(C(=O)O)[nH]1 | 3.2 nM | 11.8 °C | – | – |
| O=C(O)c1[nH]c(-c2cccc(Oc3ccccc3)c2)cc(=O)c1O | 14 nM | 9 °C | – | – |
| Cc1ccccc1-c1cc(=O)c(O)c(C(=O)O)[nH]1 | – | 13.2 °C | – | – |
| O=C(O)c1ccc(-c2cc(=O)c(O)c(C(=O)O)[nH]2)cc1 | < 2 nM | 11.9 °C | < 2 nM | – |
| Cc1cc(C(=O)O)ccc1-c1cc(=O)c(O)c(C(=O)O)[nH]1 | 230 nM | 15.3 °C | 0.251 nM | – |
| CC(C)c1ccccc1-c1cc(=O)c(O)c(C(=O)O)[nH]1 | 3.2 nM | 11.6 °C | – | – |
| Cc1cc(=O)c(O)c(C(=O)O)[nH]1 | – | 11.1 °C | – | – |
| O=C(O)/C(O)=C/C(=O)C1(Cc2ccc(Cl)cc2)CCN(Cc2ccccc2)CC1 | – | – | – | selectivity ratio at 12 h [7]: 35 to 75; EC50 [8]: 7400 nM; CC50 at 12 h [9]: > 800000 nM; selectivity ratio at 12 h [10]: 35 to 75; CC50 at 12 h [11]: > 800000 nM |
| O=C(O)c1[nH]c(-c2cccc(-c3nnn[nH]3)c2)cc(=O)c1O | < 2 nM | 12.9 °C | < 2 nM | – |
| COc1ccccc1-c1cc(=O)c(O)c(C(=O)O)[nH]1 | 2.3 nM | 11.9 °C | – | – |

Source: ChEMBL document CHEMBL4334499, “SAR Exploration of Tight-Binding Inhibitors of Influenza Virus PA Endonuclease” (J Med Chem, 2019)
